Measurements taken from ChEMBL document CHEMBL4049419, “Structure-Based Discovery of New Antagonist and Biased Agonist Chemotypes for the Kappa Opioid Receptor” (J Med Chem, 2017).
The source made the active and inactive calls. The calls are words filed in the database; no cut-off is given here.

Experiments:
[1] = biological target: T1, Kappa-type opioid receptor (Homo sapiens, UniProt P41145); experiment: Displacement of 3H-U69593 from human KOR expressed in HEK293 cells after 90 mins by micro beta scintillation counting analysis; assay type: cell-based
Summary of the method: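 Competition binding with 3H-U69593 at cloned human KOR expressed in HEK293 cells. Ki was derived from the curves; normalized data from three independent assays were pooled, mean ± SEM.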

[2] = biological target: T1, Kappa-type opioid receptor; experiment: Displacement of 3H-U69593 from human KOR expressed in HEK293 cells at 50 uM after 90 mins by micro beta scintillation counting analysis; assay type: cell-based
Summary of the method: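 Primary screen of 3H-U69593 binding at cloned human KOR in HEK293 cells, using a single compound concentration of 50 µM tested in quadruplicate. Percent inhibition of radioligand binding is reported.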

Homo sapiens [3] = organism: Homo sapiens; experiment: Ratio of Ki for KOR M142A mutant (unknown origin) to Ki for human KOR expressed in HEK293 cells; assay type: cell-based
[4] = system: Kappa-type opioid receptor (Homo sapiens), P41145 [M142A]; experiment: Displacement of 3H-U69593 from KOR M142A mutant (unknown origin)
Summary of the method: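 Single-point KOR mutants were retested alongside wild-type receptor in ³H-U69593 competition binding. 12-point concentration-response from 100 µM to 10 nM, run in triplicate; Ki derived.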

[5] = biological target: T1, Kappa-type opioid receptor; experiment: Agonist activity at human KOR expressed in HEK293T cells coexpressing Gi assessed as Gi-mediated inhibition of cAMP production at 10 uM incubated for 15 mins followed by Gs activator isoproterenol addition measured after 15 mins by luciferase reporter gene assay relative to Sal-A; assay type: functional, cell-based; details: HEK-293T
Summary of the method: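 HEK293T cells co-transfected with human KOR and a split-luciferase GloSensor cAMP biosensor, plated overnight at 15,000 cells/well in DMEM + 1% dialyzed FBS. Loaded 1 h with 20 mM HEPES/1× HBSS pH 7.4 containing 4 mM luciferin. Drug added for 15 min, then isoproterenol (200 nM final, Gs activation via endogenous β2 receptors); luminescence read 15 min later.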

[6] = biological target: T1, Kappa-type opioid receptor; experiment: Antagonist activity at human KOR expressed in HEK293T cells coexpressing Gi assessed as inhibition of Sal A-induced Gi-mediated reduction of cAMP production incubated for 15 mins followed by Sal A addition for 15 mins and susequent addition of Gs activator isoproterenol measured after 15 mins by luciferase reporter gene assay; assay type: functional, cell-based
Summary of the method: (§1)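 HEK293T cells co-transfected with human KOR and GloSensor split-luciferase cAMP biosensor, plated 15,000 cells/well overnight. Loaded 1 h with 4 mM luciferin in 20 mM HEPES/HBSS pH 7.4. Compounds preincubated 15 min, Sal A 20 nM added for 15 min, then isoproterenol (200 nM final) to drive Gs; luminescence read 15 min later. Sal A shifts analysed by Schild analysis to give KB.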

[7] = biological target: T1, Kappa-type opioid receptor; experiment: Antagonist activity at human KOR expressed in HEK293T cells coexpressing Gi assessed as Gi-mediated inhibition of cAMP production incubated for 15 mins followed by Gs activator isoproterenol addition measured after 15 mins by luciferase reporter gene assay; assay type: functional, cell-based; details: HEK-293T; summary of the method: as §1
[8] = biological target: T1, Kappa-type opioid receptor; experiment: Antagonist activity at KOR (unknown origin) expressed in HTLA cells assessed as inhibition of Sal A-induced beta-arrestin recruitment preincubated for overnight followed by Sal-A addition at 30 mins post compound treatment measured after 20 mins by Bright-Glo luminescence assay; assay type: cell-based
Summary of the method: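 HTLA cells transfected overnight, plated at 15,000 cells/well in DMEM with 1% dialyzed FBS on poly-L-Lys, rested ≥6 h. Test compounds added, then Sal A 30 nM 30 min later; overnight incubation. BrightGlo reagent 20 min at room temperature in the dark; luminescence read. Normalized data, mean ± SEM from at least 4 measurements.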

Homo sapiens [9] = organism: Homo sapiens; experiment: Ratio of Ki for KOR H291A mutant (unknown origin) to Ki for human KOR expressed in HEK293 cells; assay type: cell-based
Homo sapiens [10] = organism: Homo sapiens; experiment: Ratio of Ki for KOR I294A mutant (unknown origin) to Ki for human KOR expressed in HEK293 cells; assay type: cell-based

Sequence of Kappa-type opioid receptor (Homo sapiens), P41145 [M142A] (P41145 whole entry M142A): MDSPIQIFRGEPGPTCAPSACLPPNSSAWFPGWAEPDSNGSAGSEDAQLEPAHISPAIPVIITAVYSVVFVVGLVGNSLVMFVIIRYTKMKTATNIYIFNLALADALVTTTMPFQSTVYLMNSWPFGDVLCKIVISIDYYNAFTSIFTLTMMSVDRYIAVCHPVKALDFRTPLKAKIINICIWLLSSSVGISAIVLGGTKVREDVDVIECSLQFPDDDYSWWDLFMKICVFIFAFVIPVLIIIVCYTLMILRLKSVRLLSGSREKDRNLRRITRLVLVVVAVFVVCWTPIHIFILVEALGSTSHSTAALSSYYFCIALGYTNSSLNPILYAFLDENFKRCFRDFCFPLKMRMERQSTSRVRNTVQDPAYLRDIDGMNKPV
T1 sequence (P41145 whole entry): as the sequence (P41145 whole entry M142A) above, with A142M counted along it

| Structure (SMILES) | Ki ([1]; read-out: Ki) | inhibition [2] | further results |
| --- | --- | --- | --- |
| NC(=O)c1cc(S(=O)(=O)NC2CCN(Cc3ccccc3)CC2)cs1 | 9800 nM | 47.3% | – |
| Oc1ccc(CCC2CCCCN2Cc2ccc(Cl)o2)cc1 (centres undefined) | 500 nM | 95.3% | – |
| COC(=O)[C@@H]1C[C@H](OC(C)=O)C(=O)[C@H]2[C@@]1(C)CC[C@H]1C(=O)O[C@H](c3ccoc3)C[C@]21C | – | – | Ratio Ki (Homo sapiens [3]): 10 |
| O=C(NC[C@@H](c1ccco1)N1CCCC1)c1cc2ccccc2o1 | 950 nM | 64% | Ki ([1]; read-out: pKi (converted)): 912 nM |
| CSc1ccc(CN(CCO)Cc2ccc(-c3ccn[nH]3)s2)cc1 | 3000 nM | 53% | – |
| Oc1cccc(CNCc2cc3ccccc3[nH]2)c1 | 710 nM | 82.4% | Ki ([1]; read-out: pKi (converted)): 676 nM |
| Cc1nc(O)cc(C2CCN(Cc3ccc(C4CCCC4)s3)CC2)n1 | 8100 nM | 73.7% | – |
| COc1ccc2oc(C(=O)NCC(c3ccco3)N3CCCC3)c(C)c2c1 (centres undefined) | 720 nM | 74% | – |
| CC(CCc1ccc(O)cc1)NCCc1ccccc1 (centres undefined) | 6600 nM | 70.2% | – |
| Cc1c(C(=O)NCC(c2ccco2)N2CCCC2)oc2ccc(Cl)cc12 (centres undefined) | 520 nM | 86.5% | inhibition [4]: Active; inhibition [5]: 40 to 60% |
| Cc1ccc(-c2ccccc2CN2CC3CNCC3C2)o1 (centres undefined) | 3000 nM | 60.7% | – |
| Cc1cc2oc(C(=O)NCC(c3ccco3)N3CCCC3)c(C)c2cc1C (centres undefined) | 1100 nM | 77.5% | – |
| Oc1cccc(C(O)CNCc2c(Cl)cccc2Cl)c1 (centres undefined) | 2600 nM | 80.1% | – |
| Oc1cccc(C(O)CNCc2ccc(Cl)cc2Cl)c1 (centres undefined) | 90 nM | 97.9% | inhibition ([6]; HEK-293T): Dose-dependent effect; Kb ([6]; read-out: pA2 (converted)): 166 nM; Kb [7]: 170 nM; Ki ([1]; read-out: pKi (converted)): 83.2 nM; IC50 [8]: 1100 nM; Ki [8]: 230 nM; inhibition [8]: Dose-dependent effect; Ratio Ki (Homo sapiens [9]): > 10; Ratio Ki (Homo sapiens [10]): > 10; Ratio Ki (Homo sapiens [3]): 10 |
| Cc1cccc(C(O)CNC(C)Cn2cc(Br)cn2)c1 (centres undefined) | 6400 nM | 49.8% | – |
| NC1CCc2cc(O)ccc2C1 (centres undefined) | 8300 nM | 48.6% | – |
| Cc1cc(S(=O)(=O)NCC(=O)NC2CCC2NC(C)C)ccc1F (centres undefined) | 6200 nM | 49.1% | – |
| CN(Cc1ccccc1NC(=O)NCc1ccoc1)C1CCCCC1 | 2300 nM | 76.5% | – |
| CCN(Cc1csc(C)n1)C(C)c1cccc(O)c1 (centres undefined) | 630 nM | 74% | Ki ([1]; read-out: pKi (converted)): 562 nM; Ratio Ki (Homo sapiens [9]): > 10; Ratio Ki (Homo sapiens [10]): > 10 |
| COc1ccc(CNCC(O)c2cccc(O)c2)cc1Br (centres undefined) | 230 nM | 98.2% | Ratio Ki (Homo sapiens [9]): > 10; Ratio Ki (Homo sapiens [10]): > 10; Ratio Ki (Homo sapiens [3]): 10 |
| c1ccc(CN2CCC(Nc3nc4ccccc4o3)C2)cc1 (centres undefined) | 2600 nM | 77.5% | inhibition [5]: 40 to 60% |
| Cc1ccc(C(CNC(=O)c2oc3ccc(F)cc3c2C)N2CCCC2)o1 (centres undefined) | 660 nM | 75.8% | inhibition [4]: Active; Ki ([1]; read-out: pKi (converted)): 646 nM; inhibition [5]: 40 to 60% |
| Cc1ncsc1CN1CCCCC1CCc1cccc(O)c1 (centres undefined) | 350 nM | 96.9% | – |
| Cc1ccc(C(CNC(=O)c2oc3ccccc3c2C)N2CCCC2)o1 (centres undefined) | 380 nM | 69.1% | inhibition [4]: Active; Ki ([1]; read-out: pKi (converted)): 363 nM; inhibition [5]: 40 to 60% |
